≈ marks a conversion by molar mass, not a printed value.
tested on: HeLa; assay: Cytostatic activity against human HeLa cells after 72 hrs by FCR-based colorimetric method; format: functional; conditions: read-out: ED50 (the source's name)
In short: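 HeLa cells seeded at 10⁵ cells/mL in Minimal Eagle's medium with 10% fetal calf serum in Leighton tubes at 37 °C; after 2-3 h attachment, compound added as suspension in sterile saline with 0.05% (v/v) Tween 80 (10% of final volume). Incubated 72 h at 37 °C; growth estimated from cell protein by Oyama-Eagle colorimetric method; 6-mercaptopurine positive control.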

Row | EC50 | SMILES
1 | > 100 µg/mL | Br.NCc1cc(C(N)=O)n([C@@H]2O[C@H](CO)[C@@H](O)[C@H](O)[C@H]2O)n1
2 | > 100 µg/mL | Br.NCc1cc(C(N)=O)n([C@@H]2OC[C@@H](O)[C@@H](O)[C@H]2O)n1
3 | 3 µg/mL (≈ 6.49 µM) | CC(=O)O[C@@H]1[C@H](OC(C)=O)[C@H](OC(C)=O)CO[C@H]1n1nc(CBr)cc1C(N)=O
4 | 2 µg/mL (≈ 4.07 µM) | CCOC(=O)c1cc(CBr)nn1[C@@H]1OC[C@@H](OC(C)=O)[C@@H](OC(C)=O)[C@H]1OC(C)=O
5 | 2 µg/mL (≈ 4.33 µM) | CC(=O)OC[C@H]1O[C@@H](n2nc(CBr)cc2C(N)=O)[C@H](OC(C)=O)[C@@H]1OC(C)=O
6 | > 100 µg/mL | Br.NCc1cc(C(N)=O)n([C@@H]2O[C@H](CO)[C@@H](O)[C@H]2O)n1
7 | 5 µg/mL (≈ 8.88 µM) | CCOC(=O)c1cc(CBr)nn1[C@H]1O[C@H](COC(C)=O)[C@@H](OC(C)=O)[C@H](OC(C)=O)[C@H]1OC(C)=O
8 | 6 µg/mL (≈ 10.7 µM) | CCOC(=O)c1cc(CBr)n([C@@H]2O[C@H](COC(C)=O)[C@@H](OC(C)=O)[C@H](OC(C)=O)[C@H]2OC(C)=O)n1
9 | 4 µg/mL (≈ 7.49 µM) | CC(=O)OC[C@H]1O[C@@H](n2nc(CBr)cc2C(N)=O)[C@H](OC(C)=O)[C@@H](OC(C)=O)[C@@H]1OC(C)=O
10 | 2.5 µg/mL (≈ 5.09 µM) | CCOC(=O)c1cc(CBr)nn1[C@@H]1O[C@H](COC(C)=O)[C@@H](OC(C)=O)[C@H]1OC(C)=O
11 | 0.1 µg/mL (≈ 0.657 µM) | Sc1ncnc2nc[nH]c12 [MERCAPTOPURINE ANHYDROUS]
12 | 2 µg/mL (≈ 4.33 µM) | CC(=O)OC[C@H]1O[C@@H](n2nc(C(N)=O)cc2CBr)[C@H](OC(C)=O)[C@@H]1OC(C)=O
13 | 5 µg/mL (≈ 8.88 µM) | CCOC(=O)c1cc(CBr)nn1[C@@H]1O[C@H](COC(C)=O)[C@@H](OC(C)=O)[C@H](OC(C)=O)[C@H]1OC(C)=O

Row | SMILES | EC50
14 | CCOC(=O)c1cc(CN(CCCl)CCCl)nn1[C@@H]1O[C@H](COC(C)=O)[C@@H](OC(C)=O)[C@H](OC(C)=O)[C@H]1OC(C)=O | > 100 µg/mL
15 | CC(=O)OC[C@H]1O[C@@H](n2nc(CN(CCCl)CCCl)cc2C(N)=O)[C@H](OC(C)=O)[C@@H]1OC(C)=O | 35 µg/mL (≈ 66.9 µM)
16 | CCOC(=O)c1cc(CN(CCCl)CCCl)nn1[C@@H]1O[C@H](COC(C)=O)[C@@H](OC(C)=O)[C@H]1OC(C)=O | > 100 µg/mL
17 | CC(=O)O[C@@H]1[C@H](OC(C)=O)[C@H](OC(C)=O)CO[C@H]1n1nc(CN(CCCl)CCCl)cc1C(N)=O | 50 µg/mL (≈ 95.5 µM)
18 | CCOC(=O)c1cc(CN(CCCl)CCCl)nn1[C@@H]1OC[C@@H](OC(C)=O)[C@@H](OC(C)=O)[C@H]1OC(C)=O | > 100 µg/mL
19 | CC(=O)OC[C@H]1O[C@@H](n2nc(CN(CCCl)CCCl)cc2C(N)=O)[C@H](OC(C)=O)[C@@H](OC(C)=O)[C@@H]1OC(C)=O | > 100 µg/mL

Source: ChEMBL document CHEMBL3228043, “Alkylating nucleosides. 2. Synthesis and cytostatic activity of bromomethylpyrazole and pyrazole nitrogen mustard nucleosides” (1979)
